{
  "source": "the M2OR odorant receptor database",
  "data": [
    {"target": "T1, UniProt Q8VGD7", "T1 sequence (whole entry)": "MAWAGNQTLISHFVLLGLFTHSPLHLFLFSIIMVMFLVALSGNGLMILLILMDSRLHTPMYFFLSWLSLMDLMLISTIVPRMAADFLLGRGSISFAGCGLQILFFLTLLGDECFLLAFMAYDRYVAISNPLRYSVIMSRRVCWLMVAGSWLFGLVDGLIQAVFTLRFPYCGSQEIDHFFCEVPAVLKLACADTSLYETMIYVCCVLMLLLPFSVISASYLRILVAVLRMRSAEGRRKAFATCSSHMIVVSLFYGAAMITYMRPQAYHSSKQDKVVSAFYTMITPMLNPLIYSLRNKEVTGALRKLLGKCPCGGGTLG", "settings": "stereoisomer not certain", "outline": "(§1)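 Values were gathered from published papers (main text and supplementary material), with extra details requested from the original authors when needed, and checked for typos and inconsistencies. Each receptor–molecule pair is called responsive (active) if the original authors judged the measured signal statistically different from baseline, and non-responsive (inactive) otherwise. Assay methods varied by source, often transient mammalian cell-line luciferase assays. Recorded details include cell line, G-protein, co-transfected protein and tags.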", "values": [
      {"smiles": "C=CCc1ccccc1", "odorant receptor agonist call": "inactive"},
      {"smiles": "O=c1cc(O)c2ccccc2o1", "odorant receptor agonist call": "inactive"},
      {"smiles": "CCC1CCC(=O)O1", "note": "(stereo unspecified)", "odorant receptor agonist call": "inactive"},
      {"smiles": "C=CCOC(=O)Cc1ccccc1", "odorant receptor agonist call": "inactive"}
    ]},
    {"target": "T2, UniProt Q8VGH1", "T2 sequence (whole entry)": "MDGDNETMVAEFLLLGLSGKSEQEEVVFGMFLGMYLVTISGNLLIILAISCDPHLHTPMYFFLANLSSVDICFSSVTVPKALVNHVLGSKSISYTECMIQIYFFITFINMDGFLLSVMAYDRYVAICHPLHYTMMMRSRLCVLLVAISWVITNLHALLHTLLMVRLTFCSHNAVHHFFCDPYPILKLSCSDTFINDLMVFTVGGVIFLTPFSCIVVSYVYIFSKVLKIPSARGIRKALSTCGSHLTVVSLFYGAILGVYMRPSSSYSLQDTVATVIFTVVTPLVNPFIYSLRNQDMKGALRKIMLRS", "settings": "stereoisomer not certain", "outline": "as §1", "values": [
      {"smiles": "C=CCc1ccccc1", "odorant receptor agonist call": "inactive"},
      {"smiles": "O=c1cc(O)c2ccccc2o1", "odorant receptor agonist call": "inactive"},
      {"smiles": "CCC1CCC(=O)O1", "note": "(stereo unspecified)", "odorant receptor agonist call": "inactive"},
      {"smiles": "C=CCOC(=O)Cc1ccccc1", "odorant receptor agonist call": "inactive"}
    ]},
    {"target": "T3, UniProt Q8VGJ1", "T3 sequence (whole entry)": "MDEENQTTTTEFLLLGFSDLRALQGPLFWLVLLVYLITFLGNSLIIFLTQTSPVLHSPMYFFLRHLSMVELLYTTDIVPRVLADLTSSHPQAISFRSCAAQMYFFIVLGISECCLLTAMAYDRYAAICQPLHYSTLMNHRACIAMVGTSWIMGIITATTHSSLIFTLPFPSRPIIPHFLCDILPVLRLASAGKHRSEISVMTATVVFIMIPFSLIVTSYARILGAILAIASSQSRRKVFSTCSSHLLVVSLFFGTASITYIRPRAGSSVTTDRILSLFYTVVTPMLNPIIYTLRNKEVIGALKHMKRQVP", "settings": "stereoisomer not certain", "outline": "as §1", "values": [
      {"smiles": "C=CCc1ccccc1", "odorant receptor agonist call": "inactive"},
      {"smiles": "O=c1cc(O)c2ccccc2o1", "odorant receptor agonist call": "inactive"},
      {"smiles": "CCC1CCC(=O)O1", "note": "(stereo unspecified)", "odorant receptor agonist call": "inactive"},
      {"smiles": "C=CCOC(=O)Cc1ccccc1", "odorant receptor agonist call": "inactive"}
    ]},
    {"target": "T4, UniProt Q8VGJ3", "T4 sequence (whole entry)": "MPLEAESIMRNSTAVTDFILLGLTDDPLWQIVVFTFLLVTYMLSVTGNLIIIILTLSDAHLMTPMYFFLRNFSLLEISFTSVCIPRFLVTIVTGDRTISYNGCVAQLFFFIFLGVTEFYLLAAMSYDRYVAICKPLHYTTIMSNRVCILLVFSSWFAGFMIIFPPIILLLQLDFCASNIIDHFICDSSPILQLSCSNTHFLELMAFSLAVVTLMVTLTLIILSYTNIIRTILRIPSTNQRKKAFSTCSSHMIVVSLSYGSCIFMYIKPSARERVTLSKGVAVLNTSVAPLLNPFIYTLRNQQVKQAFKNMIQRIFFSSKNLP", "settings": "stereoisomer not certain", "outline": "as §1", "values": [
      {"smiles": "O=CC=Cc1ccccc1", "odorant receptor agonist call": "inactive"},
      {"smiles": "Oc1ccccc1Br", "odorant receptor agonist call": "inactive"},
      {"smiles": "O=Cc1ccc2c(c1)OCO2", "odorant receptor agonist call": "inactive"},
      {"smiles": "C=C(C)C1CC=C(C=O)CC1", "note": "(stereo unspecified)", "odorant receptor agonist call": "inactive"},
      {"smiles": "OCc1ccc2c(c1)OCO2", "odorant receptor agonist call": "inactive"},
      {"smiles": "Cc1ccc(OC(=O)Cc2ccccc2)cc1", "odorant receptor agonist call": "inactive"},
      {"smiles": "CCCCC(Br)C(=O)O", "note": "(stereo unspecified)", "odorant receptor agonist call": "inactive"},
      {"smiles": "O=c1cc(O)c2ccccc2o1", "odorant receptor agonist call": "inactive"},
      {"smiles": "CCCCCCC(Br)C(=O)O", "note": "(stereo unspecified)", "odorant receptor agonist call": "inactive"},
      {"smiles": "C=CCOC(=O)Cc1ccccc1", "odorant receptor agonist call": "inactive"},
      {"smiles": "COc1ccc(C=O)cc1", "odorant receptor agonist call": "inactive"},
      {"smiles": "O=Cc1ccccc1", "odorant receptor agonist call": "active"},
      {"smiles": "CSSC", "odorant receptor agonist call": "inactive"},
      {"smiles": "CC(C=O)Cc1ccc2c(c1)OCO2", "note": "(stereo unspecified)", "odorant receptor agonist call": "inactive"}
    ]}
  ]
}
